An excerpt weighted towards active compounds, which were near 3.5% of everything screened.
MrgX1 allo act: allosterically activates human MrgX1 receptor signaling | actives 0.63% (n = 310,000) | MrgX1-HEK293, Fluo-4 calcium flux, FDSS; hits give high values | B-score at 10 µM | Q96LB2;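 active = plate-corrected calcium response at least 3 library SD above typical, normal starting fluorescence, not activating the receptor alone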;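 also: compound read alongside a low EC10 to EC30 dose of BAM8-22 agonist; peak minus trough fluorescence over baseline measured at the second addition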
Target sequence (Q96LB2 whole entry, looked up): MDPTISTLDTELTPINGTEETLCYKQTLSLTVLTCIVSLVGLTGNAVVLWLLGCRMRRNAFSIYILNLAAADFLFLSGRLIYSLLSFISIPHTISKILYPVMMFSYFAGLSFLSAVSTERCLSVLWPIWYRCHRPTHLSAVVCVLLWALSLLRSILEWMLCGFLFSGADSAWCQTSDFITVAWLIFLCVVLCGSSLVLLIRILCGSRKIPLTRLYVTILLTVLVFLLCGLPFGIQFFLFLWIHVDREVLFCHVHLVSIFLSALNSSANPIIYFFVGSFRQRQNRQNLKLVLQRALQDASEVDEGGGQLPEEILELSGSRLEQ
RGS4 block: inhibitors of human RGS4 | B-score at 10 µM | actives 0.45% (n = 310,000) | HEK293 M3R/RGS4 inducible, Fluo-4 calcium flux; hits give high values; triggered by carbachol at its EC20;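 active = B-score, a plate-corrected calcium signal, over three deviations above library mean, with baseline fluorescence within five deviations of library mean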;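 also: RGS4 expression induced by doxycycline in cells with stable M3 receptor; B-score is computed from the integrated fluorescence ratio over baseline after carbachol; higher B-score means a larger calcium signal and so more RGS4 inhibition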
Target sequence (P49798 whole entry, looked up): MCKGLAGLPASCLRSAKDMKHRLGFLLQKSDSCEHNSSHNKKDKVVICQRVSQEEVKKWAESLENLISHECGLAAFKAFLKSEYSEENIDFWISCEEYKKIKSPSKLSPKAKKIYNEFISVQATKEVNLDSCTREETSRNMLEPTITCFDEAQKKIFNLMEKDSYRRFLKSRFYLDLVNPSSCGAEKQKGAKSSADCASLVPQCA
RGS4 pot: potentiators or activators of RGS4; HEK293 M3R/inducible RGS4, carbachol calcium flux Fluo4; hits give low values; B-score at 10 µM; actives 0.92% (n = 310,000);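 active = B-score of the integrated calcium signal more than 4 SD below the library mean, with starting fluorescence not abnormally high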;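 also: negative B-score means reduced calcium response which marks RGS4 activation or potentiation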
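test system = M3R-expressing HEK293 line, RGS4 induced by doxycycline | probe or stimulus = carbachol at ECmax as muscarinic agonist stimulus | timing = dye loading 30 min 37 °C, buffer rest 30 min RT | signal = calcium dye Fluo4 fluorescence | evaluation = B score from integrated fluorescence ratio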
MrgX1 antag: blocks BAM8-22 activation of human MrgX1 receptor. Q96LB2. MRGX1-HEK293 calcium flux, Fluo-4, BAM8-22 antagonism; hits give low values. B-score at 10 µM. actives 1.3% (n = 310,000). AID 588676;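 active = calcium-response B-score plate-corrected more than 3 library SD below zero, starting fluorescence within 5 deviations, no agonist response on first addition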;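 also: peak minus trough fluorescence over baseline after final BAM8-22 challenge near maximal dose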
MrgX1 ag: agonists of human MrgX1 receptor | Q96LB2 | MrgX1-HEK293 cells, Fluo-4 calcium fluorescence, agonist mode; hits give high values | B-score at 10 µM | actives 0.44% (n = 310,000);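 active = calcium response B-score plate-corrected fluorescence ratio at least 3 library SD, with starting fluorescence B-score inside 5 SD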
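Test system: HEK293 cells stably expressing human MrgX1 receptor; amount: 15,000 cells per well; doses: compound delivered in addition one of three; times: overnight plating before 1 h dye loading; detection: Fluo-4 NW calcium-flux fluorescence, kinetic read; read-out basis: B-scored fluorescence response ratio; controls: positive and negative controls per plate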
RGS4 act valid: confirmation of RGS4 activators; shares compounds with RGS4 pot; HEK293 M3R/RGS4 inducible, carbachol calcium flux Fluo4; inhibition, % at 10 µM; actives 89% (n = 1,100); AID 602282;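 active = inhibition above 3 SD of the buffer control wells, cut at about 41% in these data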;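 also: signal is the integrated peak-minus-minimum Fluo4 fluorescence over baseline ratio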
RGS4 act ctr: counter-screen for RGS4 activators: effect in non-induced cells; shares compounds with RGS4 pot; HEK293 M3R non-induced RGS4, Fluo4 calcium flux; after carbachol challenge at its EC90; inhibition, % at 10 µM; actives 82% (n = 1,100); AID 602283;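 active = inhibition exceeding 3 SD of buffer-only control wells, cut at about 26% in these data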;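 also: percent drop in integrated peak-minus-baseline over baseline Fluo4 ratio after carbachol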
* hit, by the source's call.

Screening COc1ccc(Cl)cc1C(=O)Nc1ccc(CN2CCCCC2)cc1 returned MrgX1 allo act inactive, RGS4 block inactive, RGS4 pot inactive, MrgX1 antag inactive and MrgX1 ag inactive.
Screening COCCOC(=O)c1c(C)oc2ccc(OC(=O)c3c(OC)cccc3OC)cc12 returned MrgX1 allo act inactive, RGS4 block inactive, RGS4 pot -7.7*, MrgX1 antag inactive, MrgX1 ag inactive, RGS4 act valid 93* and RGS4 act ctr 57*.
`CC(C)c1ccc(-c2cc(C(=O)N3CCOCC3)c3cc(Br)ccc3n2)cc1` gave MrgX1 allo act inactive, RGS4 block inactive, RGS4 pot -8.4*, MrgX1 antag inactive, MrgX1 ag inactive, RGS4 act valid 80* and RGS4 act ctr 38*.
Cc1cc(C)nc(/N=C(\N)N(Cc2ccccc2)Cc2ccccc2)n1 was read as MrgX1 allo act inactive, RGS4 block inactive, RGS4 pot -8.5*, MrgX1 antag inactive, MrgX1 ag inactive, RGS4 act valid 92* and RGS4 act ctr 95*.
Screening CC1=NNC(=O)/C1=C\c1cn(-c2ccccc2)nc1-c1ccccc1 returned MrgX1 allo act inactive, RGS4 block inactive, RGS4 pot -11*, MrgX1 antag inactive, MrgX1 ag inactive, RGS4 act valid 70* and RGS4 act ctr 34*.
`Cc1cc(C)n(C(=O)CNC(=O)COc2ccccc2)n1` gave MrgX1 allo act inactive, MrgX1 antag inactive and MrgX1 ag inactive.
Screening Cc1nn(Cc2c(F)c(F)c(F)c(F)c2F)c(C)c1NC(=O)c1nn(C)c(C)c1Br returned MrgX1 allo act inactive, RGS4 block inactive, RGS4 pot inactive, MrgX1 antag inactive and MrgX1 ag inactive.
Screening CCCCNC(=S)Nc1ccc(F)cc1 returned MrgX1 allo act inactive, RGS4 block inactive, RGS4 pot inactive, MrgX1 antag inactive and MrgX1 ag inactive.
Screening CCNc1ccc(Br)cc(C(=O)/C=C/c2ccc(Cl)cc2)c1=O returned MrgX1 allo act inactive, RGS4 block inactive, RGS4 pot inactive, MrgX1 antag inactive and MrgX1 ag inactive.
`CCOC(=O)c1ccc(NC(=S)N2CCCC(C)C2)cc1` (stereo unspecified) gave MrgX1 allo act inactive, RGS4 block inactive, RGS4 pot -8.9*, MrgX1 antag inactive, MrgX1 ag inactive, RGS4 act valid 79* and RGS4 act ctr 26*.
COc1cccc(NC(=O)CCC2CCN(Cc3nccs3)CC2)c1 was read as MrgX1 allo act inactive, RGS4 block inactive, RGS4 pot inactive, MrgX1 antag inactive and MrgX1 ag inactive.
For Cc1ccc(-c2nn(-c3ccccc3)cc2CNCc2ccccc2)cc1 the results were MrgX1 allo act inactive, RGS4 block inactive, RGS4 pot inactive, MrgX1 antag inactive and MrgX1 ag inactive.
COC(=O)Cn1c(=O)n(CCc2ccccc2)c(=O)c2c3c(sc21)CCCC3 was read as MrgX1 allo act inactive, RGS4 block inactive, RGS4 pot -7.8*, MrgX1 antag inactive, MrgX1 ag inactive, RGS4 act valid 92* and RGS4 act ctr 89*.
For CC1Cc2ccccc2N1C(=O)COC(=O)c1c2c(nc3ccccc13)CCCCC2 (stereo unspecified) the results were MrgX1 allo act inactive, RGS4 block inactive, RGS4 pot -9*, MrgX1 antag inactive, MrgX1 ag inactive, RGS4 act valid 88* and RGS4 act ctr 84*.
Screening CCCC[C@@H]1CNCCN1CCc1cc(C(F)(F)F)cc(C(F)(F)F)c1 returned MrgX1 allo act inactive, RGS4 block inactive, RGS4 pot -7.9*, MrgX1 antag inactive, MrgX1 ag inactive, RGS4 act valid 93* and RGS4 act ctr 86*.
CCCN1CCN(CCCNC(=O)c2ccc3c(Cl)c4c(nc3c2)CCCC4)CC1 was read as MrgX1 allo act inactive, RGS4 block inactive, RGS4 pot -8.1*, MrgX1 antag inactive, MrgX1 ag inactive, RGS4 act valid 94* and RGS4 act ctr 62*.
`Cc1ccc(NC(=O)CN2C(=O)S/C(=C/c3ccc(-c4cc(C(=O)O)ccc4C)o3)C2=O)cc1C` gave MrgX1 allo act inactive, RGS4 block inactive, RGS4 pot inactive, MrgX1 antag inactive and MrgX1 ag inactive.
O=C(c1ccccc1)N1CCN(Cc2ccccc2)CC1 was read as MrgX1 allo act inactive, RGS4 block inactive, RGS4 pot inactive, MrgX1 antag inactive and MrgX1 ag inactive.
Screening CS(=O)(=O)n1nc(-c2ccc(Cl)cc2)nc1N returned MrgX1 allo act inactive, RGS4 block inactive, RGS4 pot inactive, MrgX1 antag inactive and MrgX1 ag inactive.
Screening Cc1cccnc1CN1CCN(Cc2nc(C(c3ccccc3)c3ccccc3)no2)CC1 returned MrgX1 allo act inactive, RGS4 block inactive, RGS4 pot -8.7*, MrgX1 antag inactive, MrgX1 ag inactive, RGS4 act valid 93* and RGS4 act ctr 82*.
For COCc1ccc(C(=O)N(C)C2CCCN(Cc3ccccc3F)C2)o1 (stereo unspecified) the results were MrgX1 allo act inactive, RGS4 block inactive, RGS4 pot -8.6*, MrgX1 antag inactive, MrgX1 ag inactive, RGS4 act valid 56* and RGS4 act ctr 0.
For CC(C)N(CC#CC(O)(c1ccccc1)c1ccccc1)CCO the results were MrgX1 allo act inactive, RGS4 block inactive, RGS4 pot -8.6*, MrgX1 antag inactive, MrgX1 ag inactive, RGS4 act valid 91* and RGS4 act ctr 52*.
For NC(=O)CCN1CCN(Cc2nc(C(c3ccccc3)c3ccccc3)no2)CC1 the results were MrgX1 allo act inactive, RGS4 block inactive, RGS4 pot -8.7*, MrgX1 antag inactive, MrgX1 ag inactive, RGS4 act valid 92* and RGS4 act ctr 58*.
CCCOc1ccc(-c2cc(C(F)(F)F)c(C#N)c(SCC(=O)O)n2)cc1 was read as MrgX1 allo act inactive, RGS4 block inactive, RGS4 pot inactive, MrgX1 antag inactive and MrgX1 ag inactive.
`CCOC(=O)COc1nc2c(c(-c3ccco3)c1C#N)CCc1ccccc1-2` gave MrgX1 allo act inactive, RGS4 block inactive, RGS4 pot -7.8*, MrgX1 antag inactive, MrgX1 ag inactive, RGS4 act valid 82* and RGS4 act ctr 37*.

Assay outcomes deposited in PubChem BioAssay by Johns Hopkins Ion Channel Center.
